Measured values as given in ChEMBL document CHEMBL4308838, “Subtle Modifications to the Indole-2-carboxamide Motif of the Negative Allosteric Modulator N-(( trans)-4-(2-(7-Cyano-3,4-dihydroisoquinolin-2(1 H)-yl)ethyl)cyclohexyl)-1 H-indole-2-carboxamide (SB269652) Yield Dramatic Changes in Pharmacological Activity at the Dopamine D2 Receptor” (J Med Chem, 2018).

Legend:
Assay type in all cases: cell-based
[1] = target: D(2) dopamine receptor (Homo sapiens) (UniProt P14416); experiment: Negative allosteric modulation of human D2LR expressed in Flp-In-CHO cells assessed as inhibition of dopamine-indued ERK1/2 phosphorylation by measuring negative co-operativity factor preincubated for 30 mins followed by dopamine addition and measured after 5 mins by AlphaScreen assay
Procedure, shortened: (§1)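 pERK1/2 signalling through the long D2 isoform (D2LR) expressed in FlpIn CHO cells. Test ligands were measured against increasing dopamine concentrations. Curves were fitted with an operational model of allosterism (functional affinity KB, cooperativity α, efficacy modulation β, net αβ) and with a Gaddum-Schild model (KB, Schild slope). The better fit was chosen by F-test. Mean ± SEM of three experiments run in duplicate.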

[2] = target: D(2) dopamine receptor (Homo sapiens) (UniProt P14416); experiment: (§2) Negative allosteric modulation of human D2LR expressed in Flp-In-CHO cells assessed as inhibition of dopamine-indued ERK1/2 phosphorylation preincubated for 30 mins followed by dopamine addition and measured after 5 mins by AlphaScreen assay relative to control; procedure, shortened: as §1
[3] = target: D(2) dopamine receptor (Homo sapiens) (UniProt P14416); experiment: Negative allosteric modulation of human D2LR expressed in Flp-In-CHO cells assessed as inhibition of dopamine-indued ERK1/2 phosphorylation preincubated for 30 mins followed by dopamine addition and measured after 5 mins by AlphaScreen assay; procedure, shortened: as §1
[4] = target: D(2) dopamine receptor (Homo sapiens) (UniProt P14416); experiment: Negative allosteric modulation of human D2LR expressed in Flp-In-CHO cells assessed as inhibition of dopamine-indued ERK1/2 phosphorylation by measuring co-operativity factor preincubated for 30 mins followed by dopamine addition and measured after 5 mins by AlphaScreen assay relative to control; procedure, shortened: as §1
[5] = target: D(2) dopamine receptor (Homo sapiens) (UniProt P14416); experiment: Negative allosteric modulation of human D2LR expressed in Flp-In-CHO cells assessed as inhibition of dopamine-indued ERK1/2 phosphorylation by measuring co-operativity factor preincubated for 30 mins followed by dopamine addition and measured after 5 mins by AlphaScreen assay; procedure, shortened: as §1
[6] = target: D(2) dopamine receptor (Homo sapiens) (UniProt P14416); experiment: as §2, with “phosphorylation by measuring effect on dopamine efficacy” for “phosphorylation”; procedure, shortened: as §1
[7] = target: D(2) dopamine receptor (Homo sapiens) (UniProt P14416); experiment: Negative allosteric modulation of human D2LR expressed in Flp-In-CHO cells assessed as inhibition of dopamine-indued ERK1/2 phosphorylation by measuring effect on dopamine efficacy preincubated for 30 mins followed by dopamine addition and measured after 5 mins by AlphaScreen assay; procedure, shortened: as §1

Sequence of D(2) dopamine receptor (Homo sapiens) (P14416 whole entry, canonical isoform): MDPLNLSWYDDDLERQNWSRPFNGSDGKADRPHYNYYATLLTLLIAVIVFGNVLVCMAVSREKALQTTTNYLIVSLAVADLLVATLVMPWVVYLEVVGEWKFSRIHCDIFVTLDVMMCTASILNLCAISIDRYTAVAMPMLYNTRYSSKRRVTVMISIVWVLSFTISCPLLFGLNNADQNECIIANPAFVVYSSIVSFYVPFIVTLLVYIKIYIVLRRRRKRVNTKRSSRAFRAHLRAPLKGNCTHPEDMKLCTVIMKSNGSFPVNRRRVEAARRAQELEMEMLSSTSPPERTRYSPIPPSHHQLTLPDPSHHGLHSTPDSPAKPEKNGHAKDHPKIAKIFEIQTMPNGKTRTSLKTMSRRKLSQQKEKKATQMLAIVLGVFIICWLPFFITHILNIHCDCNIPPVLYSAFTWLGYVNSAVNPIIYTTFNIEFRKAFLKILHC

Activity [1]	log(activity) [1]	fold change (FC) [2]	Kb [3] [nM]	pKb [3]	fold change (FC) [4]	Activity [5]	log(activity) [5]	fold change (FC) [6]	Activity [7]	log(activity) [7]	Structure (SMILES)
0.0036	-2.44	275	10	8							N#Cc1ccc2c(c1)CN(CC[C@H]1CC[C@H](NC(=O)c3c[nH]c4cnccc34)CC1)CC2
0.0048	-2.31	210	24	7.62							N#Cc1ccc2c(c1)CN(CC[C@H]1CC[C@H](NC(=O)c3cnc4ccccn34)CC1)CC2
			87	7.06							N#Cc1ccc2c(c1)CN(CC[C@H]1CC[C@H](NC(=O)c3cc4sccc4[nH]3)CC1)CC2
			0.148	9.83	21	0.048	-1.32	6	0.16	-0.8	N#Cc1ccc2c(c1)CN(CC[C@H]1CC[C@H](NC(=O)c3c[nH]c4cccnc34)CC1)CC2
			25	7.6							COc1ccc2cc(C(=O)N[C@H]3CC[C@H](CCN4CCc5ccc(C#N)cc5C4)CC3)[nH]c2c1
			40	7.39							N#Cc1ccc2c(c1)CN(CC[C@H]1CC[C@H](NC(=O)c3cnn4ccccc34)CC1)CC2
0.032	-1.5	32	47	7.33							N#Cc1ccc2c(c1)CN(CC[C@H]1CC[C@H](NC(=O)c3cc4c(F)cccc4[nH]3)CC1)CC2
0.065	-1.19	15	219	6.66							N#Cc1ccc2c(c1)CN(CC[C@H]1CC[C@H](NC(=O)c3cc4ccc(F)cc4[nH]3)CC1)CC2
0.3	-0.52	3	617	6.21							COc1cccc2[nH]c(C(=O)N[C@H]3CC[C@H](CCN4CCc5ccc(C#N)cc5C4)CC3)cc12
			63	7.2							N#Cc1ccc2c(c1)CN(CC[C@H]1CC[C@H](NC(=O)c3c[nH]c4ccccc34)CC1)CC2
0.038	-1.42	26		7.63							N#Cc1ccc2c(c1)CN(CC[C@H]1CC[C@H](NC(=O)c3cc4cccnc4[nH]3)CC1)CC2
0.016	-1.79	62	4.5	8.35							N#Cc1ccc2c(c1)CN(CC[C@H]1CC[C@H](NC(=O)c3cc4cccc(F)c4[nH]3)CC1)CC2
0.03	-1.52	33	165	6.78							N#Cc1ccc2c(c1)CN(CC[C@H]1CC[C@H](NC(=O)c3cc4ccccn4n3)CC1)CC2
0.032	-1.5	32	34	7.47							N#Cc1ccc2c(c1)CN(CC[C@H]1CC[C@H](NC(=O)c3c[nH]c4ncccc34)CC1)CC2
			51	7.29							COc1cccc2cc(C(=O)N[C@H]3CC[C@H](CCN4CCc5ccc(C#N)cc5C4)CC3)[nH]c12
0.00055	-3.26	1800	2.7	8.57							N#Cc1ccc2c(c1)CN(CC[C@H]1CC[C@H](NC(=O)c3cc4ccncc4[nH]3)CC1)CC2
0.016	-1.8	63	6.8	8.17							N#Cc1ccc2c(c1)CN(CC[C@H]1CC[C@H](NC(=O)c3cc4cc(F)ccc4[nH]3)CC1)CC2
			2	8.7							COc1ccc2[nH]c(C(=O)N[C@H]3CC[C@H](CCN4CCc5ccc(C#N)cc5C4)CC3)cc2c1
			3.5	8.46							N#Cc1ccc2c(c1)CN(CC[C@H]1CC[C@H](NC(=O)c3c[nH]c4ccncc34)CC1)CC2
